The results in this text go back to ChEMBL document CHEMBL1125009, “Variation in the aromatic ring of cromakalim: antihypertensive activity of pyranopyridines and 6-alkyl-2H-1-benzopyrans” (1990).

SMILES strings stand for the structures.

What all share (assay type): functional, Artery
Experiment [1] concerns Rattus norvegicus. The experiment can be described thus: The maximum fall in systolic blood pressure was determined at a dose of 10 mg/kg after oral administration in rats. The essentials: (§1)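 Conscious spontaneously hypertensive rats (Japanese Okamoto strain, 14–24 weeks old), used only if systolic pressure was >180 mmHg, six per dose level. Dosed by oral needle into the esophagus as a solution or suspension in 1% w/v methylcellulose. Systolic pressure was read by tail-cuff, each reading the mean of at least six recordings, before dosing and at intervals from 1 to 6 h. The maximum fall was taken.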

The subject of experiment [2] is Rattus norvegicus. Description: The maximum fall in systolic blood pressure was determined at a dose of 3.0 mg/kg after oral administration in rats. An outline of the steps: as §1
Experiment [3] has as its system Rattus norvegicus. The experiment can be described thus: The maximum fall in systolic blood pressure was determined at a dose of 0.3 mg/kg after oral administration in rats. The essentials:
as §1

Experiment [4] has as its system Rattus norvegicus. The experiment can be described thus: The maximum fall in systolic blood pressure was determined at a dose of 1 mg/kg after oral administration in rats. The essentials: as §1
The test system of experiment [5] is Rattus norvegicus. Description: The maximum fall in systolic blood pressure was determined at a dose of 1.0 mg/kg after oral administration in rats. An outline of the steps: as §1
For experiment [6], the system named is Rattus norvegicus. Description: The maximum fall in systolic blood pressure was determined at a dose of 0.1 mg/kg after oral administration in rats. An outline of the steps:
as §1

The test system of experiment [7] is Rattus norvegicus. The experiment can be described thus: The maximum fall in systolic blood pressure was determined at a dose of 3 mg/kg after oral administration in rats. The essentials: as §1
The test system of experiment [8] is Rattus norvegicus. Description: The maximum fall in systolic blood pressure was determined at a dose of 10.0 mg/kg after oral administration in rats. The essentials: as §1

As for `CC1(C)Oc2ncccc2[C@@H](N2CCCC2=O)[C@@H]1O`, in the experiment with Rattus norvegicus [1], the “Max fall in blood pressure” value is reported as 5%.
Regarding `CC(=O)NC1c2cc(C)ccc2OC(C)(C)[C@H]1O` (some centres not stated), the entries for the “Max fall in blood pressure” value in the experiment with Rattus norvegicus [2] and in the experiment with Rattus norvegicus [3] were 20% and 9%, respectively.
For `CC1(C)Oc2cnccc2[C@@H](N2CCCC2=O)[C@@H]1O`, the “Max fall in blood pressure” value worked out at 7% in the experiment on Rattus norvegicus [4] and 41% in the experiment with Rattus norvegicus [1].
`CC(=O)N[C@@H]1c2cnccc2OC(C)(C)[C@H]1O`: the results for the “Max fall in blood pressure” value in the experiment with Rattus norvegicus [5] and in the experiment on Rattus norvegicus [3] were 43% and 14%, respectively.
In the same order, the values of `CCc1ccc2c(c1)C(N1CCCC1=O)[C@H](O)C(C)(C)O2` (some centres not stated) are 54% and 11%.
In the case of `CC(C)c1ccc2c(c1)C(N1CCCC1=O)[C@H](O)C(C)(C)O2` (some centres not stated), the “Max fall in blood pressure” value with Rattus norvegicus [2] came to 60%; with Rattus norvegicus [5], 36%; with Rattus norvegicus [3] it was 17%.
Take `CC(C)(C)c1ccc2c(c1)C(N1CCCC1=O)[C@H](O)C(C)(C)O2` (some centres not stated): the “Max fall in blood pressure” value in the experiment with Rattus norvegicus [2] turned out to be 49%; in the experiment with Rattus norvegicus [5] it was 39%; in the experiment on Rattus norvegicus [3], 9%.
For `CC1(C)Oc2ccncc2[C@@H](N2CCCCC2=O)[C@@H]1O`, the results for the “Max fall in blood pressure” value in the experiment with Rattus norvegicus [5], in the experiment on Rattus norvegicus [6] and with Rattus norvegicus [3] were 56%, 24% and 55%, respectively.
Turning to `CC1(C)C=C(N2CCCCC2=O)c2cnccc2O1`, the “Max fall in blood pressure” value in the experiment with Rattus norvegicus [4] was determined as 14%; in the experiment on Rattus norvegicus [7], 37%.
As for `CC1(C)Oc2ccc(C(F)(F)F)cc2C(N2CCCC2=O)[C@@H]1O` (some centres not stated), the “Max fall in blood pressure” value is given as 17% in the experiment with Rattus norvegicus [6] and 26% with Rattus norvegicus [3].
On to `CC1(C)Oc2ccncc2[C@@H](N2CCCC2=O)[C@@H]1O`, for which the figures for the “Max fall in blood pressure” value in the experiment with Rattus norvegicus [4] and in the experiment with Rattus norvegicus [7] were 39% and 41%, respectively.
For `CC1(C)Oc2ccc(-c3ccccc3)cc2C(N2CCCC2=O)[C@@H]1O` (some centres not stated), the figures for the “Max fall in blood pressure” value with Rattus norvegicus [8] and in the experiment on Rattus norvegicus [7] were 20% and 14%, respectively.
For the compound `Cc1ccc2c(c1)C(N1CCCC1=O)[C@H](O)C(C)(C)O2` (some centres not stated), the figures for the “Max fall in blood pressure” value in the experiment with Rattus norvegicus [1] and with Rattus norvegicus [7] were 49% and 12%, respectively.
For `CC1(C)Oc2ccc(C3CCCC3)cc2C(N2CCCC2=O)[C@@H]1O` (some centres not stated), the “Max fall in blood pressure” value was 24% with Rattus norvegicus [5] and 66% with Rattus norvegicus [8].
`CC1(C)Oc2cccnc2[C@@H](N2CCCC2=O)[C@@H]1O`: in the experiment with Rattus norvegicus [1], the “Max fall in blood pressure” value was 15%.
For the compound `Cc1ccc2c(c1)C(N1CCCCC1=O)[C@H](O)C(C)(C)O2` (some centres not stated), the “Max fall in blood pressure” value with Rattus norvegicus [5] was 33%; in the experiment on Rattus norvegicus [7], 56%; in the experiment with Rattus norvegicus [3], 16%.
`CCCc1ccc2c(c1)C(N1CCCC1=O)[C@H](O)C(C)(C)O2` (some centres not stated): the “Max fall in blood pressure” value with Rattus norvegicus [4] is reported as 17%; in the experiment on Rattus norvegicus [7], 42%.
Turning to `CC1(C)Oc2cc[n+]([O-])cc2[C@@H](N2CCCCC2=O)[C@@H]1O`, the “Max fall in blood pressure” value in the experiment with Rattus norvegicus [5] is on record as 68%; in the experiment with Rattus norvegicus [3] it was 39%.
The compound `CC1(C)Oc2ccccc2C(N2CCCC2=O)[C@@H]1O` (some centres not stated) had a Max fall in blood pressure with Rattus norvegicus [1] of 49%.
With `CC1(C)Oc2ccc(C#N)cc2C(N2CCCC2=O)C1O` (configuration not stated) [CROMAKALIM], the “Max fall in blood pressure” value with Rattus norvegicus [5] is 47%; in the experiment with Rattus norvegicus [6], 13%; in the experiment on Rattus norvegicus [3], 39%.
